Our source for the Activity, IC50 and inhibition values is ChEMBL document CHEMBL4007450, “Development of 1,2,4-Oxadiazoles as Potent and Selective Inhibitors of the Human Deacetylase Sirtuin 2: Structure-Activity Relationship, X-ray Crystal Structure, and Anticancer Activity” (J Med Chem, 2017).

For test [1], the system named is U-937. Nature of the test: Effect on cell cycle arrest in human U937 cells at 25 uM after 48 hrs by propidium iodide staining-based FACS analysis. The class given is functional.
Test [2] deals with T1, NAD-dependent protein deacetylase sirtuin-2 (Homo sapiens, UniProt Q8IXJ6).
T1 sequence (Q8IXJ6 whole entry): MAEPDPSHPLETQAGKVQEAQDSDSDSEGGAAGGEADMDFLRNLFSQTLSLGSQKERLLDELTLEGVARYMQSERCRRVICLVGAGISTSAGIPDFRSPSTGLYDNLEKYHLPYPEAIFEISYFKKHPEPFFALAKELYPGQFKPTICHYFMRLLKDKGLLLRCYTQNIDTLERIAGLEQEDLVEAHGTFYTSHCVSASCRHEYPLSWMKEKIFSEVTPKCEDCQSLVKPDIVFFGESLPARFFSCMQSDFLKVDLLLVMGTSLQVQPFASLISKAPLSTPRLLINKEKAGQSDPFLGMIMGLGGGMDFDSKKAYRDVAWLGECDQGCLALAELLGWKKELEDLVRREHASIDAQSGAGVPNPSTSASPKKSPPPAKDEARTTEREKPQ

Test [3] has as its target T2, NAD-dependent protein deacetylase sirtuin-2 (Homo sapiens) (UniProt Q8IXJ6).
T2 sequence (whole entry): T1 sequence (Q8IXJ6 whole entry)
Nature of the test: Inhibition of human N-terminal His6-SUMO-tagged SIRT2 catalytic domain (43 to 356 residues) deacetylase activity expressed in Escherichia coli using alpha-tubulin-acetylLys40 peptide as substrate at 100 uM after 45 mins in presence of NAD+ by pNCA/GDH-based microplate spectrophotometric analysis. Summed up:
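Continuous coupled assay: Sirt2 product nicotinamide is converted by pNCA/GDH, and NADPH oxidation is read at 340 nm. Compounds were tested at 10 and 100 μM. Background was taken without peptide or NAD+.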

Test [4] deals with U-937. The test can be described thus: Cell cycle arrest in human U937 cells assessed as accumulation at G2/M phase at 25 uM after 48 hrs by propidium iodide staining-based FACS analysis. The class given is functional.
In test [5] the target is T3, NAD-dependent protein deacetylase sirtuin-1 (Homo sapiens) (UniProt Q96EB6).
T3 sequence (whole entry): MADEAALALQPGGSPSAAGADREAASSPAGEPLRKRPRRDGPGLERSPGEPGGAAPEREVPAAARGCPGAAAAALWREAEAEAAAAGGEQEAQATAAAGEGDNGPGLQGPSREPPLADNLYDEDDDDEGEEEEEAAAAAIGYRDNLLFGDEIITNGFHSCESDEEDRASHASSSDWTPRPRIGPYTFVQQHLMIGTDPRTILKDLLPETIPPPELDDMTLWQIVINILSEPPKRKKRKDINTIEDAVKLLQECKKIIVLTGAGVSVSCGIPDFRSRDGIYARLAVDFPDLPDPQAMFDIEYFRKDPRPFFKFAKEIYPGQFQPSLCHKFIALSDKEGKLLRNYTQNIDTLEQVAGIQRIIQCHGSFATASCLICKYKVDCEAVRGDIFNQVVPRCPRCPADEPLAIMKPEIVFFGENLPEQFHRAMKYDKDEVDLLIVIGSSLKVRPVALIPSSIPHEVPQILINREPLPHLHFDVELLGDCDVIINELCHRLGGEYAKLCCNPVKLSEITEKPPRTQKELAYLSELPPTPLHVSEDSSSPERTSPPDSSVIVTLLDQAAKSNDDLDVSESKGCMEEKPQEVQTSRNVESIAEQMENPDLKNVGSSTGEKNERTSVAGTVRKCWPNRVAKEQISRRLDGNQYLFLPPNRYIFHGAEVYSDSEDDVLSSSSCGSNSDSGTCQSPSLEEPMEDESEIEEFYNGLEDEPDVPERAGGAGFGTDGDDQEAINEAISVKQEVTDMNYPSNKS
The test can be described thus: Inhibition of human full length SIRT1 activity expressed in Escherichia coli using p53 peptide as substrate up to 100 uM after 45 mins in presence of NAD+ by pNCA/GDH-based microplate spectrophotometric analysis. Summed up: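 Full-length Sirt1 at 2 µM with p53 peptide RHKacKLMFK as substrate. Activity was measured in the same coupled pNCA/GDH mix as for Sirt2 (α-ketoglutarate, NADPH, Na-phosphate pH 7.8, 3% DMSO), following NADPH oxidation at 340 nm at 20 °C for 45 min. Compounds were tested up to 100 µM.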

Test [6] has as its target T4, NAD-dependent protein deacetylase sirtuin-3, mitochondrial (Homo sapiens) (UniProt Q9NTG7).
T4 sequence (whole entry): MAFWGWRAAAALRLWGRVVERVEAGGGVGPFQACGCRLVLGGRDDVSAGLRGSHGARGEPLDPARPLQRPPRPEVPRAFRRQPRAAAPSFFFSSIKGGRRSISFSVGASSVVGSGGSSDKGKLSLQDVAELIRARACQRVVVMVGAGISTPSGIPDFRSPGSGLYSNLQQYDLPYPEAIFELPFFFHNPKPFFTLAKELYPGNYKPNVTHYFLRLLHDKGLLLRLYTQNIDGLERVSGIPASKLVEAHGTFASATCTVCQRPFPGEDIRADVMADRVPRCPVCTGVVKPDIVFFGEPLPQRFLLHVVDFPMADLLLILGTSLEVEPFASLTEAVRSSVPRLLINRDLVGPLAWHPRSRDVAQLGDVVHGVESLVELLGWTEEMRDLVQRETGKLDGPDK
The test can be described thus: Inhibition of human SIRT3 (114 to 380 residues) activity expressed in Escherichia coli using AceCS2 peptide as substrate up to 100 uM after 45 mins in presence of NAD+ by pNCA/GDH-based microplate spectrophotometric analysis. Summed up: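 Same pNCA/GDH-coupled 340 nm NADPH read-out as the Sirt2 assay, using 20 mM Na-phosphate pH 7.8 with 3% DMSO at 20 °C for 45 min. Sirt3 (114-380) was used at 5 µM with AceCS2 peptide TRSGacKVMR as substrate. Inhibitors were tested up to 100 µM.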

Test [7] concerns the target NAD-dependent protein deacylase sirtuin-5, mitochondrial (Homo sapiens) (UniProt Q9NXA8). Nature of the test: Inhibition of human SIRT5 (34 to 302 residues) desuccinylase activity expressed in Escherichia coli using peptide as substrate up to 100 uM after 45 mins in presence of NAD+ by pNCA/GDH-based microplate spectrophotometric analysis.
The target is the same in test [8]. The test can be described thus: Inhibition of human SIRT5 (34 to 302 residues) deacetylase activity expressed in Escherichia coli using Prx1 peptide as substrate up to 100 uM after 45 mins in presence of NAD+ by pNCA/GDH-based microplate spectrophotometric analysis.

Calls of active or inactive are those of the source. No cut-off for these calls is given here.

Chain of NAD-dependent protein deacylase sirtuin-5, mitochondrial (Homo sapiens) (Q9NXA8 37-310 limits assumed): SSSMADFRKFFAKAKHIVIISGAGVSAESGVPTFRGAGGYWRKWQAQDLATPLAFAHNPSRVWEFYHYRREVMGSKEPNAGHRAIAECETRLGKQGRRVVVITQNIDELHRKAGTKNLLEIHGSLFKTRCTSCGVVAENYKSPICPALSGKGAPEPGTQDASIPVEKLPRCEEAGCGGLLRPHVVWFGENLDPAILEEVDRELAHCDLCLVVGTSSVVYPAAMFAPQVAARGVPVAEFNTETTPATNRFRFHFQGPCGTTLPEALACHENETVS

In the case of `BrCCCCc1nc(-c2ccc(Br)cc2)no1`, the outcome in the test with U-937 [1] was inactive. The same molecule displayed an IC50 in test [2] of 2.6 µM. As to `FC(F)(F)c1nc(-c2ccc(Br)cc2)no1`, in the test with U-937 [1], the outcome was inactive. As for `CN1CCN(Cc2nc(-c3ccc(Cl)cc3)no2)CC1`, the inhibition result in test [3] was “Active”. In the test with U-937 [1], the result was inactive.

With `Clc1ccc(-c2noc(CN3CCOCC3)n2)cc1`, the inhibition entry in test [3] was “Active”. For the same molecule, the outcome in the test with U-937 [1] was inactive. Turning to `FC(F)(F)c1ccc(-c2noc(CCCBr)n2)cc1`, in the test with U-937 [1], the result was inactive. Further, in test [2], half-maximal inhibition (IC50) was put at 3.9 µM. As for `OCC1CCN(Cc2nc(-c3ccc(Cl)cc3)no2)CC1`, the inhibition entry in test [3] was “Active”. The result with U-937 [1] was inactive. Take `Cc1nc(-c2ccc(Cl)cc2)no1`: the result in the test with U-937 [1] was inactive. For `Clc1ccc(-c2noc(CCCN3CCCCC3)n2)cc1`, the inhibition result in test [3] is “inactive”. In addition, the outcome in the test with U-937 [1] was inactive. Turning to `BrCCCc1nc(-c2cccc(Br)c2)no1`, in the test with U-937 [1], the outcome was inactive. On to `Clc1ccc(-c2noc(CBr)n2)cc1`, for which the result with U-937 [4] was Active.

Turning to `CN(C)Cc1nc(-c2ccc([N+](=O)[O-])cc2)no1`, in test [3], the inhibition result is “inactive”. For the same molecule, in the test with U-937 [1], the result was inactive. Regarding `ClCCCc1nc(-c2ccc(Br)cc2)no1`, in the test with U-937 [1], the result was inactive. Also, the inhibition result in test [5], in test [6], in test [7] and in test [8] was “inactive” in each case. Besides, the IC50 in test [2] is 3.6 µM.

`OCCN1CCN(CCCc2nc(-c3ccccc3)no2)CC1`: the inhibition result in test [3] is “inactive”. Besides, the result in the test on U-937 [1] was inactive. On to `Clc1ccc(-c2noc(CN3CCCCCC3)n2)cc1`, for which, in test [3], the inhibition result is “Active”. Also, the result in the test on U-937 [1] was inactive.

Take `BrCCCc1nc(-c2ccccc2)no1`: the result in the test on U-937 [1] was inactive. The same measure, in the same setting: under `Clc1ccccc1-c1noc(CN2CCCCC2)n1` stands “inactive”. In test [2], `OCCCc1nc(-c2ccc(Cl)cc2)no1` registered a half-maximal inhibitory concentration (IC50) of 41.2 µM. This lies in the double-digit micromolar range. In the case of `Clc1ccc(-c2noc(CN3CCCCC3)n2)cc1`, the inhibition result in test [3] was “Active”. Also, the result in the test with U-937 [1] was inactive. For `Clc1ccc(-c2noc(CN3CCCC3)n2)cc1` the same measures were “Active” and “inactive”. For `Clc1ccc(-c2noc(CNC3CCCCC3)n2)cc1`, in that order: “Active” and “inactive”. As to `Clc1cccc(-c2noc(CCCBr)n2)c1`, the outcome in the test on U-937 [1] was inactive. With `O=[N+]([O-])c1ccc(-c2noc(CN3CCCC3)n2)cc1`, the inhibition entry in test [3] is “inactive”. Besides, the outcome in the test on U-937 [1] was inactive. `BrCCCc1nc(-c2ccccc2Br)no1`: the outcome in the test with U-937 [4] was Active. Regarding `Clc1cccc(-c2noc(CN3CCCCC3)n2)c1`, the result in the test with U-937 [1] was inactive.

Take `CN(C)Cc1nc(-c2ccc(Cl)cc2)no1`: in the test on U-937 [1], the result was inactive. In the case of `O=[N+]([O-])c1ccc(-c2noc(CCCBr)n2)cc1`, the inhibition result in test [3] was “Active”. For the same molecule, the outcome with U-937 [1] was inactive. This molecule returned an IC50 in test [2] of 6.6 µM.

Turning to `Clc1ccccc1-c1noc(CCCBr)n1`, in the test on U-937 [4], the outcome was Active. With `c1ccc(-c2noc(CN3CCCCC3)n2)cc1`, the result in the test on U-937 [1] was inactive. Still for that read-out and setting: the same measure for `c1cncc(-c2noc(CN3CCCCC3)n2)c1`: “inactive”. Turning to `CC(=O)OCCCc1nc(-c2ccc(Cl)cc2)no1`, the IC50 in test [2] is 21.2 µM. Take `CCN(CC)Cc1nc(-c2ccc([N+](=O)[O-])cc2)no1`: the inhibition entry in test [3] is “inactive”. The outcome in the test with U-937 [1] was inactive.

Regarding `Cc1ccc(-c2noc(CCCBr)n2)cc1`, the inhibition entry in test [3] was “Active”. Moreover, in the test on U-937 [1], the outcome was inactive. Consider `COC(=O)c1nc(-c2ccc(Br)cc2)no1`, for which, in the test on U-937 [1], the result was inactive. Take `Clc1ccc(-c2noc(CN3CCSCC3)n2)cc1`: the inhibition result in test [3] was “Active”. The result with U-937 [1] was inactive.

For `Clc1ccc(-c2noc(CN3CCN(c4ccccc4)CC3)n2)cc1`, in test [3], the inhibition result was “Active”. In the test with U-937 [1], the outcome was inactive. Take `NC(=O)c1nc(-c2ccc(Br)cc2)no1`: in the test with U-937 [1], the result was inactive.

The term IC50 denotes the concentration that gives 50% inhibition. A high value points to weaker potency in that assay.
